Assay results reported in ChEMBL document CHEMBL1147268, “New triterpene glycosides from the stems of Anomospermum grandifolium” (2003).
Converted amounts (≈) assume the structure as drawn. The source made the active and inactive calls. The rule behind the calls is not given here.

Legend:
Candida albicans = experiment: Antifungal activity against Candida albicans ATCC 3153 after 18 hrs by broth microdilution method; type: functional; conditions: ATCC 3153, 18 h
How it was run: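 Candida albicans ATCC 3153 was tested by broth microdilution in Sabouraud broth in 96-well plates, in duplicate, per NCCLS. Pure compounds were tested at varied dilution intervals. Plates were incubated 18 h at 37 °C and read from below with a reflective viewer. MIC was taken from the growth end point. DMSO served as blank control and ketoconazole as positive control.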

Pseudomonas aeruginosa [1] = experiment: Antibacterial activity against Pseudomonas aeruginosa ATCC 27853 at 120 ug/mL after 18 hrs by broth microdilution method; type: functional, organism-based
How it was run: (§1)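 Broth microdilution in Mueller Hinton broth in 96-well plates, run in duplicate following NCCLS guidance. Pure compounds were tested at dilution intervals up to a top concentration of 120 or 250 µg/mL. Plates were incubated 18 h at 37 °C and read from below with a reflective viewer. DMSO served as blank control and ampicillin as positive control.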

Staphylococcus aureus [2] = experiment: Antibacterial activity against Staphylococcus aureus ATCC 25923 at 120 ug/mL after 18 hrs by broth microdilution method; type: functional, organism-based; how it was run: as §1
Enterococcus faecalis [3] = experiment: Antibacterial activity against Enterococcus faecalis ATCC 29212 at 120 ug/mL after 18 hrs by broth microdilution method; type: functional, organism-based; how it was run: as §1
Escherichia coli [4] = experiment: Antibacterial activity against Escherichia coli ATCC 25922 at 120 ug/mL after 18 hrs by broth microdilution method; type: functional, organism-based; how it was run: as §1
Enterococcus faecalis [5] = experiment: Antibacterial activity against Enterococcus faecalis ATCC 29212 at 250 ug/mL after 18 hrs by broth microdilution method; type: functional, organism-based; how it was run: as §1
Staphylococcus aureus [6] = experiment: Antibacterial activity against Staphylococcus aureus ATCC 25923 at 250 ug/mL after 18 hrs by broth microdilution method; type: functional, organism-based; how it was run: as §1
Pseudomonas aeruginosa [7] = experiment: Antibacterial activity against Pseudomonas aeruginosa ATCC 27853 at 250 ug/mL after 18 hrs by broth microdilution method; type: functional, organism-based; how it was run: as §1
Escherichia coli [8] = experiment: Antibacterial activity against Escherichia coli ATCC 25922 at 250 ug/mL after 18 hrs by broth microdilution method; type: functional, organism-based; how it was run: as §1

**Q.** How did the MIC (Candida albicans) turn out when `CC(=O)N1CCN(c2ccc(OCC3COC(Cn4ccnc4)(c4ccc(Cl)cc4Cl)O3)cc2)CC1` (stereo not given) [KETOCONAZOLE] was run?
**A.** 0.1 µg/mL (≈ 0.188 µM)

**Q.** How did the Activity (Pseudomonas aeruginosa [1]) turn out when `CC(C)=C[C@H]1C[C@](C)(O)[C@@H]2[C@H]3CC[C@@H]4[C@@]5(C)CC[C@H](O[C@@H]6OC[C@H](O)[C@H](O[C@@H]7O[C@H](CO)[C@@H](O)[C@H](O)[C@H]7O)[C@H]6O[C@@H]6O[C@@H](CO)[C@H](O)[C@H]6O)C(C)(C)[C@@H]5CC[C@@]4(C)[C@@]34CO[C@@]2(C4)O1` was run?
**A.** inactive

**Q.** And the Activity (Staphylococcus aureus [2])?
**A.** inactive

**Q.** And the Activity (Enterococcus faecalis [3])?
**A.** inactive

**Q.** And the Activity (Escherichia coli [4])?
**A.** inactive

**Q.** With `CC(C)=C[C@H]1C[C@](C)(O)[C@@H]2[C@H]3CC[C@@H]4[C@@]5(C)CC[C@H](O[C@@H]6OC[C@H](O)[C@H](O[C@@H]7O[C@H](CO[C@@H]8O[C@H](CO)[C@@H](O)[C@H](O)[C@H]8O)[C@@H](O)[C@H](O)[C@H]7O)[C@H]6O[C@@H]6O[C@@H](CO)[C@H](O)[C@H]6O)C(C)(C)[C@@H]5CC[C@@]4(C)[C@@]34CO[C@@]2(C4)O1` as the molecule, how does the MIC (Candida albicans) read?
**A.** 250 µg/mL (≈ 236 µM)

**Q.** And the Activity (Enterococcus faecalis [5])?
**A.** inactive

**Q.** What about the Activity (Staphylococcus aureus [6]) of the same molecule?
**A.** inactive

**Q.** And the Activity (Pseudomonas aeruginosa [7])?
**A.** inactive

**Q.** And the Activity (Escherichia coli [8])?
**A.** inactive
